From ChEMBL document CHEMBL4130578, “Synthesis, biological evaluation and structure-activity relationship studies of hederacolchiside E and its derivatives as potential anti-Alzheimer agents” (Eur J Med Chem, 2018)

Legend:
[1] = test system: PC-12; experiment: Cytoprotection against H2O2-induced cell injury in rat PC12 cells assessed as increase in cell viability preincubated for 12 hrs followed by H2O2 addition measured after 12 hrs by MTT assay; type: functional, cell-based
Procedure, shortened: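 PC12 cells grown in RPMI-1640 with 15% FBS and penicillin/streptomycin, subcultured every 2 days and cultured 8 days before use. Cells seeded at 1 × 10^4/well, after 12 h pretreated with compound 12 h, then exposed to 200 µM H2O2 for 12 h. MTT added for 4 h, formazan dissolved in DMSO, OD 490 nm read. Viability given as % of untreated control, mean ± SD, n = 3, ANOVA with Dunnett's test.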

[2] = test system: PC-12; experiment: Cytoprotection against amyloid beta (1 to 42)-induced cell injury in rat PC12 cells assessed as cell viability at 10 uM preincubated for 12 hrs followed by amyloid beta (1 to 42) addition measured after 12 hrs by MTT assay (reference value: 55.3 +/- 1.5%); type: functional; conditions: read-out: Activity
[3] = test system: PC-12; experiment: Cytoprotection against amyloid beta (1 to 42)-induced cell injury in rat PC12 cells assessed as cell viability at 50 uM preincubated for 12 hrs followed by amyloid beta (1 to 42) addition measured after 12 hrs by MTT assay (reference value: 55.3 +/- 1.5%); type: functional; conditions: read-out: Activity
[4] = test system: PC-12; experiment: Cytotoxicity against rat PC12 cells assessed as decrease in cell viability at high concentration after 12 hrs by MTT assay; type: cell-based; conditions: pc-12, 12 h
[5] = test system: PC-12; experiment: Cytoprotection against amyloid beta (1 to 42)-induced cell injury in rat PC12 cells assessed as cell viability at 100 uM preincubated for 12 hrs followed by amyloid beta (1 to 42) addition measured after 12 hrs by MTT assay (reference value: 55.3 +/- 1.5%); type: functional; conditions: read-out: Activity

SMILES | Activity [1] | viability at 10 µM [2] | viability at 50 µM [3] | Activity [4] | viability at 100 µM [5]
C[C@@H]1O[C@@H](O[C@H]2[C@H](O[C@H]3CC[C@]4(C)[C@H]5CC=C6[C@@H]7CC(C)(C)CC[C@]7(C(=O)O[C@@H]7O[C@H](CO[C@@H]8O[C@H](CO)[C@@H](O[C@@H]9O[C@@H](C)[C@H](O)[C@@H](O)[C@H]9O)[C@H](O)[C@H]8O)[C@@H](O)[C@H](O)[C@H]7O)CC[C@@]6(C)[C@]5(C)CC[C@H]4C3(C)C)OC[C@H](O[C@@H]3O[C@H](CO)[C@H](O)[C@H](O)[C@H]3O)[C@@H]2O)[C@H](O)[C@H](O)[C@H]1O | Dose-dependent effect | 52.6% | 58.6% |  | 
C[C@@H]1O[C@@H](O[C@H]2[C@H](O[C@H]3CC[C@]4(C)[C@H]5CC=C6[C@@H]7CC(C)(C)CC[C@]7(C(=O)O[C@@H]7O[C@H](CO[C@@H]8O[C@H](CO)[C@@H](O[C@@H]9O[C@@H](C)[C@H](O)[C@@H](O)[C@H]9O)[C@H](O)[C@H]8O)[C@@H](O)[C@H](O)[C@H]7O)CC[C@@]6(C)[C@]5(C)CC[C@H]4C3(C)C)OC[C@H](O[C@@H]3O[C@H](CO)[C@@H](O)[C@H]3O)[C@@H]2O)[C@H](O)[C@H](O)[C@H]1O | Dose-dependent effect | 58.5% | 57.9% |  | 
C[C@@H]1O[C@@H](O[C@H]2[C@H](O[C@H]3CC[C@]4(C)[C@H]5CC=C6[C@@H]7CC(C)(C)CC[C@]7(C(=O)O[C@@H]7O[C@H](CO[C@@H]8O[C@H](CO)[C@@H](O)[C@H](O)[C@H]8O)[C@@H](O)[C@H](O)[C@H]7O)CC[C@@]6(C)[C@]5(C)CC[C@H]4C3(C)C)OC[C@H](O[C@@H]3O[C@H](CO)[C@@H](O)[C@H](O)[C@H]3O)[C@@H]2O)[C@H](O)[C@H](O)[C@H]1O |  | 29.5% | 19.8% | Toxic | 
C[C@@H]1O[C@@H](O[C@H]2[C@H](O[C@H]3CC[C@]4(C)[C@H]5CC=C6[C@@H]7CC(C)(C)CC[C@]7(C(=O)O[C@@H]7O[C@H](CO[C@@H]8O[C@H](CO)[C@@H](O[C@@H]9O[C@@H](C)[C@H](O)[C@@H](O)[C@H]9O)[C@H](O)[C@H]8O)[C@@H](O)[C@H](O)[C@H]7O)CC[C@@]6(C)[C@]5(C)CC[C@H]4C3(C)C)OC[C@H](O[C@@H]3O[C@@H](C)[C@H](O)[C@@H](O)[C@H]3O)[C@@H]2O)[C@H](O)[C@H](O)[C@H]1O | Dose-dependent effect | 61.4% | 68.4% |  | 74.6%
C[C@@H]1O[C@@H](O[C@H]2[C@H](O[C@H]3CC[C@]4(C)[C@H]5CC=C6[C@@H]7CC(C)(C)CC[C@]7(C(=O)O[C@@H]7O[C@H](CO[C@@H]8O[C@H](CO)[C@@H](O[C@@H]9O[C@@H](C)[C@H](O)[C@@H](O)[C@H]9O)[C@H](O)[C@H]8O)[C@@H](O)[C@H](O)[C@H]7O)CC[C@@]6(C)[C@]5(C)CC[C@H]4C3(C)C)OC[C@H](O[C@@H]3OC[C@@H](O)[C@H](O)[C@H]3O)[C@@H]2O)[C@H](O)[C@H](O)[C@H]1O | Dose-dependent effect | 52.7% | 55.7% |  | 
C[C@@H]1O[C@@H](O[C@H]2[C@H](O[C@H]3CC[C@]4(C)[C@H]5CC=C6[C@@H]7CC(C)(C)CC[C@]7(C(=O)O[C@@H]7O[C@H](CO[C@@H]8O[C@H](CO)[C@@H](O[C@@H]9O[C@@H](C)[C@H](O)[C@@H](O)[C@H]9O)[C@H](O)[C@H]8O)[C@@H](O)[C@H](O)[C@H]7O)CC[C@@]6(C)[C@]5(C)CC[C@H]4C3(C)C)OC[C@H](O[C@@H]3OC[C@H](O)[C@H](O)[C@H]3O)[C@@H]2O)[C@H](O)[C@H](O)[C@H]1O | Dose-dependent effect | 58.3% | 59.7% |  | 
